procasp3 activ – activates human procaspase-3 | P42574 | 330,000 tested, 0.11% active | recombinant procaspase-3 D3A, Ac-DEVD-pNA absorbance 405 nm | activation, % at 8.5 µM;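 active means activation above the mean of all tested compounds plus 3 SD, cut at about 21% in these data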;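 further: 0% = DMSO alone and 100% = DMSO wells spiked with extra 5 µM PC-3 D3A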
Target sequence (P42574 whole entry D9A/D28A/D175A): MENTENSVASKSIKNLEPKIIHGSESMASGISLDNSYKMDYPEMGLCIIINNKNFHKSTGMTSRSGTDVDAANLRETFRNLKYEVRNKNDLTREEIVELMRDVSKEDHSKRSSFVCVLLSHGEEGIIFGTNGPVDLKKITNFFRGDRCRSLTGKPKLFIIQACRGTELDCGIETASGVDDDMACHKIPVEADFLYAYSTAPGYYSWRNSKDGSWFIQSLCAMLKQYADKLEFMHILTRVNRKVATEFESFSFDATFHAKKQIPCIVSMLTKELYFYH
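Assay system: Autoprocessing-dead procaspase-3 D3A mutant enzyme; also added: Ac-DEVD-pNA; doses: one concentration, 8.5 µM nominal, 0.8% DMSO; times: 1 h compound preincubation, 2 h substrate hydrolysis at 25 °C; technique: 405 nm absorbance of p-nitroaniline, reads at 0 and 120 min; measure: % activation between DMSO and enzyme-spiked controls; repeats: single replicate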
MsrA inhibitor – inhibitors of bovine MsrA; 360,000 tested, 0.75% active; purified bovine MsrA, absorbance read-out; inhibition, % at 15.5 µM;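 further: 0% = vehicle wells with enzyme and 100% = reference inhibitor wells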
proCasp7 act – counter-screen for procaspase-3 activators: activators of human procaspase-7; AID 463210; 330,000 tested, 0.093% active; P55210; recombinant procaspase-7, Ac-DEVD-pNA absorbance 405 nm; D23A/D198A/D206A triple mutant, cannot self-cleave; scale: DMSO 0, 5 µM enzyme 100; activation, % at 8.5 µM;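 active means percent activation above the screen-wide mean plus 3 SD, cut at about 25% in these data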
Target sequence (P55210 whole entry D23A/D198A/D206A): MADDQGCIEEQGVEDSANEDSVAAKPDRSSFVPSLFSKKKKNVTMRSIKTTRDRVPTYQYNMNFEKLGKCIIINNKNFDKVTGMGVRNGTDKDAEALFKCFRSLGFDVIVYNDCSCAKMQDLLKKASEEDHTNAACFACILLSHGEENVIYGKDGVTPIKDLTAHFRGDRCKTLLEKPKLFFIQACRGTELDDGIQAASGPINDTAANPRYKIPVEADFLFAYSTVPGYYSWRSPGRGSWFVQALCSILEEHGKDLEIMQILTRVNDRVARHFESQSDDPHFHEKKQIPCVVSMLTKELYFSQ
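Assay system: Uncleavable procaspase-7 mutant enzyme; Input: 2 µM procaspase-7 mutant as dispensed; Also added: DEVD-pNA substrate; Medium: Zinc-free HEPES pH 7.4 with 300 mM NaCl, 0.01% Triton X-100; Timing: 1 h compound preincubation, 2 h substrate cleavage, 25 °C; Measured by: Epi-absorbance of released pNA at 405 nm, two timepoints.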
bovine MsrA act – activators of bovine methionine sulfoxide reductase A; activation, % at 10.6 µM; 360,000 tested, 0.3% active; AID 602163; purified bovine MsrA, absorbance read-out; in the data active means activation above about 7.5%;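 further: 0% = vehicle and 100% = reference activator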
Bfl-1 A1 inh – inhibitors of the anti-apoptotic protein A1, read as caspase activation; MEF A1-2A-BIM cells, Caspase-Glo 3/7 luminescence, 3 h; percent of clofoctol response, vehicle zero; AID 2462; 330,000 tested, 0.066% active; caspase activation, % (concentration not given with the values);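 active means over half of replicate activation scores above 10%, or exactly half above 10 with the replicate mean above 10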
MsrA conf – confirmation of bovine MsrA inhibitors; shares compounds with MsrA inhibitor; purified bovine MsrA, absorbance read-out; inhibition, % at 15.5 µM; 2,300 tested, 41% active;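 further: coupled to thioredoxin reductase with NADPH and selenocystamine and DMSO as substrate; 0% = vehicle only and 100% = full effect of reference inhibitor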
* = called active by the depositor; · = no result given. This is a sample that favours compounds with a hit; in the whole collection about 1.2% have one here. Unless noted, no stated cut-off is given here; in the data, active means inhibition above about 4.5%; inactive means the rest.

SMILES	procasp3 activ	MsrA inhibitor	proCasp7 act	bovine MsrA act	Bfl-1 A1 inh	MsrA conf
CC/C(=C/c1sc2ccc(C)cc2[n+]1CCCS(=O)(=O)[O-])SC	-18	4.8*	-17	·	0	3
CN(CC(=O)Nc1ccccc1Cl)C(=O)Cn1nnc(-c2ccc(F)cc2)n1	1	0	11	0	0	·
O=C(COC(=O)c1ccccc1)Nc1cccc(S(=O)(=O)N2CCCCC2)c1	·	1	·	-2	·	·
CS(=O)(=O)N1N=C(c2ccco2)CC1c1ccccc1 (configuration not stated)	-13	-1	-9	-3	0	·
COc1ccccc1CCn1cnc(-c2ccccc2)c1CC(C)C	·	0	·	·	·	·
Cc1ccc(NC(=O)/C(C#N)=C/c2cccs2)c(C)c1	-1	1	9	2	-2	·
Cc1cc(C(=O)O)ccc1-n1c(C)cc(/C=C2\SC(=O)NC2=O)c1C	1	5.7*	0	-3	1	3
CCn1c(=NC(=O)c2ccco2)sc2cccc(F)c21	8	4.9*	0	-3	-1	4
COc1ccc(S(=O)(=O)Nc2cc(SCC(=O)O)c(O)c3ccccc23)cc1	-18	7.4*	-41	5	0	0
Cc1onc(-c2ccccc2)c1C(=O)N/N=C/c1ccc(O)c([N+](=O)[O-])c1	·	5.5*	·	-7	0	4
COc1ccc(NC(=O)Nc2ccc(OC)cc2)cc1	-3	0	4	-5	-2	·
Oc1ccc(/C=N/Nc2cc(N3CCOCC3)nc(N3CCOCC3)n2)cc1	-10	5.8*	-12	-15	0	5.7*
Oc1ccc(/C=N/N=C/c2ccc(O)cc2)cc1	0	5.3*	1	-12	0	5.5*
O=C(COC(=O)c1ccc2ccccc2c1)NCc1ccccc1	·	1	·	3	·	·
CS(=O)(=O)c1ccc2nc(NC(=O)c3ccc(S(=O)(=O)NCC4CCCO4)cc3)sc2c1 (configuration not stated)	8	5.0*	8	-3	1	4
CCCCNc1cccc2c1S(=O)(=O)N[C@H](C)CO2	·	0	·	·	·	·
O=C(NC(=S)NCCCN1CCOCC1)c1ccco1	0	5.8*	-13	-2	0	3
O=C(N/N=C/c1cnc(N2CCCCC2)s1)c1ccc(C(F)(F)F)cc1	1	1	4	-4	1	·
CSc1nc(N)nc2c1ncn2CC(=O)N1CCN(Cc2c(C)cc(C)cc2C)CC1	-1	0	12	-3	0	·
O=C(N/N=C/c1cn(-c2ccccc2)nc1-c1ccc2c(c1)OCCO2)c1ccncc1	6	5.0*	3	0	0	1
COc1cc(/C=N/Nc2cc(C)nc(NS(=O)(=O)c3ccc(C)cc3)n2)ccc1O	·	5.5*	·	-8	·	5.7*
CS(=O)(=O)c1ccc2nc(NC(=O)c3ccc(NS(=O)(=O)c4cccc([N+](=O)[O-])c4)cc3)sc2c1	-2	5.3*	3	-2	-2	5.3*
CCn1c(C)nc2cc(C(=O)N/N=C/c3ccc(O)cc3)ccc21	-5	5.0*	13	-2	-1	4
CC(C)(C)C1=CC(CC(N)=O)(C(C)(C)C)OC1=O (configuration not stated)	·	0	·	·	·	·
CC(C)CCCCCCCCc1cccc(O)c1C(=O)O	·	-1	·	·	·	·
SMILES	procasp3 activ	MsrA inhibitor	proCasp7 act	bovine MsrA act	Bfl-1 A1 inh	MsrA conf
Cc1occc1C(=O)Nc1sccc1C(N)=O	-2	0	-3	-5	0	·
COc1cc(OC)c2c(-c3cccc(-c4cccc(C)c4)c3)cc(=O)oc2c1	1	1	15	-4	·	·
COc1cc(NC(=O)/C=C/c2ccccc2)c(C(=O)O)cc1OC	2	4.7*	2	-15	-1	3
COc1ccc(N=C2CC(C)(C)CC(=O)/C2=C(/O)c2ccccc2)cc1	6	4.9*	7	-2	-1	1
O=C(c1ccccc1NS(=O)(=O)c1ccc(Br)cc1)N1CCOCC1	·	-2	·	-2	2	·
CCn1c(CNC(=O)c2ccccc2Br)nnc1SCC(=O)NC1=NCCS1	0	6.5*	8	-2	1	1
CC(=O)c1sc(NC(=O)c2cccnc2Cl)nc1C	2	5.0*	18	-5	-4	3
Cc1oc2c(C)c3oc(=O)c(CC(=O)N[C@@H](CCCNC(N)=O)C(=O)O)c(C)c3cc2c1C	·	4.9*	·	-1	0	2
CN(C)CCCN(C(=O)c1ccc([N+](=O)[O-])o1)c1nc2cc3c(cc2s1)OCO3	4	2	4	-2	1	·
CSC1=C(C#N)C(=O)NC(c2ccccc2O)S1 (configuration not stated)	1	2	-7	-7	1	·
Nc1ccc2nc(-c3ccc(N)c(Cl)c3)[nH]c2c1	-4	5.5*	-3	-1	-6	5.5*
CCOC(=O)c1c(C)oc2c1c(CN1CCN(CCO)CC1)c(O)c1ccccc12	·	0	·	-8	·	·
CCOC(=O)c1cccc(S(=O)(=O)N(CCO)Cc2cc3cc(OC)c(OC)cc3[nH]c2=O)c1	-3	5.1*	-1	-6	0	2
COc1cc(/C=N/NC(=O)C(=O)NCc2cccnc2)ccc1O	-7	3	6	-1	0	·
Cc1ccc2nc(-c3ccc(C#N)cc3)c(Cc3cccc(F)c3)n2c1	·	0	·	·	·	·
CCN(CC)S(=O)(=O)c1ccc2c(c1)c(=O)c(C(=O)N1CCN(c3ccccn3)CC1)cn2C	4	2	2	-2	0	·
COc1ccc(/C=C(/NC(=O)c2ccccc2)c2nc3ccccc3[nH]2)cc1OC	0	6.5*	5	-7	0	4
Cn1c(=O)oc2ccc(S(=O)(=O)Nc3ccc(Cl)cc3[N+](=O)[O-])cc21	·	1	·	·	·	·
Cc1[nH]c(C(=O)N/N=C/c2ccc(N(C)C)cc2)c(C)c1C(=O)N/N=C/c1ccc(N(C)C)cc1	-6	7.5*	7	-11	-1	5.2*
CC(C)CNc1ccc2c(c1)OC[C@H](C)NS2(=O)=O	·	0	·	·	·	·
Cc1ccc[n+](/C(=C\C(=C=[N-])C#N)C(=O)c2ccc(Cl)cc2)c1	2	4.8*	11	-6	0	5.0*
CCCN1C(=O)c2[nH]nc(-c3ccccc3)c2C1c1ccc(F)cc1 (configuration not stated)	·	1	·	·	·	·

Assay outcomes (PubChem)
